Here are results for 14 molecules from ChEMBL document CHEMBL1140096, “Discovery of novel nitrobenzothiazole inhibitors for Mycobacterium tuberculosis ATP phosphoribosyl transferase (HisG) through virtual screening” (J Med Chem, 2008).

The nature of assay [1]: Inhibition of Escherichia coli HisG.
Assay [2] has as its target T1, ATP phosphoribosyltransferase (Mycobacterium tuberculosis) (UniProt P9WMN1).
T1 sequence (whole entry): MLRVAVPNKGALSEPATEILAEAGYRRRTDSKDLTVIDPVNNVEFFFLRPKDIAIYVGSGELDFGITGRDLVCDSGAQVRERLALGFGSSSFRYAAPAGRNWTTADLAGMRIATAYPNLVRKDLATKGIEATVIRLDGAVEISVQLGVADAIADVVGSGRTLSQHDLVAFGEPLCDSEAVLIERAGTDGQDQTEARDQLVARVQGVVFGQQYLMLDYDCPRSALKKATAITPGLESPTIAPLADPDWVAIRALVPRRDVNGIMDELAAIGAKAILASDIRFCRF
Nature of the assay: Inhibition of Mycobacterium tuberculosis HisG assessed as phosphoribosyl ATP production at 1 uM by spectrophotometry.

Assay [3] concerns the target T2, ATP phosphoribosyltransferase (Mycobacterium tuberculosis, UniProt P9WMN1).
T2 sequence (P9WMN1 whole entry): T1 sequence (whole entry)
The experiment in a line: Inhibition of Mycobacterium tuberculosis HisG assessed as phosphoribosyl ATP production by spectrophotometry.

For assay [4], the target named is T1, ATP phosphoribosyltransferase (Mycobacterium tuberculosis). Nature of the assay: Inhibition of Mycobacterium tuberculosis HisG assessed as phosphoribosyl ATP production at 10 uM by spectrophotometry.
Assay [5] relates to Mycolicibacterium smegmatis. The experiment in a line: Antimycobacterial activity against Mycobacterium smegmatis ATCC 700084 at 12 ug/mL. In kind it is functional, organism-based. Put shortly: (§1)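 M. smegmatis ATCC 700084 pre-grown 2 days in 7H9 with 0.2% glucose and 0.05% Tween80, then plated on 7H10 agar (0.2% glycerol) containing compound at 1, 3, 6, 12 or 25 μg/ml. Plates were incubated 4 days at 37 °C and growth was judged by inspection. Controls were no-compound and DMSO plates, plus kanamycin 25 μg/ml.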

For assay [6], the system named is Mycolicibacterium smegmatis. The experiment in a line: Antimycobacterial activity against Mycobacterium smegmatis ATCC 700084 at 25 ug/mL. It is filed as functional. Put shortly: as §1

Molecules are shown by their SMILES. Calls of active or inactive are those of the source. The rule behind the calls is not given here.

As a reminder, the Ki is the equilibrium dissociation constant of an inhibitor or competing ligand from its target. Consider `O=[N+]([O-])c1ccc(O)c([N+](=O)[O-])c1` [2,4-DINITROPHENOL], for which the Ki in assay [1] was determined as 50 µM. For orientation: inhibition means the change of the read-out against control, counted positive when it falls. For orientation: IC50 means the point on the concentration scale where inhibition reaches its midpoint. For `O=C(CC(NC(=O)c1ccccc1)c1ccccc1)Nc1nc2ccc([N+](=O)[O-])cc2s1` (configuration not stated), the inhibition in assay [2] was determined as 35%. Besides, in assay [3], the IC50 was determined as 6 µM and the inhibition constant (Ki) stood at 2 µM. Also, the inhibition in assay [4] came to 71%. On to `O=[N+]([O-])c1ccc2c(/N=N/c3ccc4ccccc4c3O)c(O)cc(S(=O)(=O)O)c2c1`, for which, in assay [3], the IC50 was 10 µM. Further, the inhibition in assay [4] turned out to be 50%.

In turn, `Oc1c(Cl)c(Cl)c(Cl)c(Cl)c1Cl` [PENTACHLOROPHENOL] came in with a Ki in assay [1] of 50 µM. Same read-out and setting: the result for `O=c1oc2ccccc2c(O)c1Cc1c(O)c2ccccc2oc1=O` [DICUMAROL] reads 50 µM. Take `O=C(CSc1nnc(-c2ccccc2)c(-c2ccccc2)n1)Cc1nccs1`: the inhibition in assay [2] is 40%. For the same molecule, in assay [3], the IC50 is 4 µM and the inhibition constant (Ki) was 2 µM. For the same molecule, in assay [4], the inhibition turned out to be 76%. As for `Nc1nc(SCc2ccccc2)c(N)c(SCc2ccccc2)n1`, the inhibition in assay [4] is 48%. For the molecule `O=C(NNC(=O)c1cc([N+](=O)[O-])cc([N+](=O)[O-])c1Br)Nc1ccccc1`, the IC50 in assay [3] is 5.5 µM. For the same molecule, the inhibition in assay [4] turned out to be 71%.

For the molecule `COc1cc(C2C(C(=O)c3ccc(Cl)cc3)=C(O)C(=O)N2Cc2cccnc2)cc(OC)c1OC` (configuration not stated), the inhibition in assay [4] was 20%.

For `CCOC(=O)C(=O)Nc1nc2ccc([N+](=O)[O-])cc2s1`, the concentration for half-maximal inhibition (IC50) in assay [3] amounted to 13.9 µM. Besides, in assay [4], the inhibition stood at 39%.

With `O=[N+]([O-])c1ccc(Nc2cc(Nc3cccc(O)c3)c3nonc3c2[N+](=O)[O-])c(O)c1`, in assay [5], the outcome was Active. Moreover, the IC50 in assay [3] is 11.9 µM. For the same molecule, in assay [4], the inhibition stood at 46%. In addition, 25 µg/mL produced 100% inhibition in assay [6]. With `COc1ccc(COC(=O)C2=C(C)NC3=C(C(=O)CC(c4cccs4)C3)C2c2cccs2)cc1` (configuration not stated), the IC50 in assay [3] turned out to be 10 µM. The inhibition in assay [4] worked out at 50%. With `Cc1cc(/N=N/c2ccc(S(=O)(=O)O)cc2)c(N)c(/N=N/c2ccc(S(=O)(=O)O)cc2)c1N`, the inhibition in assay [4] was determined as 45%.

On to `CN(CC(=O)O)c1nc2cc([N+](=O)[O-])ccc2s1`, for which, in assay [4], the inhibition was 15%.
